Measured values taken from ChEMBL document CHEMBL4304743, “Discovery of ( E)- N1-(3-Fluorophenyl)- N3-(3-(2-(pyridin-2-yl)vinyl)-1 H-indazol-6-yl)malonamide (CHMFL-KIT-033) as a Novel c-KIT T670I Mutant Selective Kinase Inhibitor for Gastrointestinal Stromal Tumors (GISTs)” (J Med Chem, 2019).
pEC50, pIC50: −log10 of the molar value. The source made the active and inactive calls. No cut-off for these calls is given here.

Tests used:
[1] = biological target: T1, Mast/stem cell growth factor receptor Kit (Homo sapiens, UniProt P10721); assay: Inhibition of wild type TEL fused c-KIT (unknown origin) transfected in mouse BAF3 cells assessed as growth inhibition after 72 hrs by CCK8 assay; assay type: cell-based; details: baf3, 72 h
Procedure, shortened: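 IL-3 independent BaF3 cells stably expressing tel-c-KIT wt or tel-c-KIT T670I, grown in RPMI 1640 with 10% FBS, 2% L-glutamine, 37 °C, 5% CO2. Suspension cells at 1.5 to 5 × 10^4 cells/mL mixed with serial compound dilutions and incubated 72 h. Viability read by CCK-8 absorbance at 450 nm, normalized to DMSO; GI50 from curve fit. Selectivity is wt GI50 over T670I GI50.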

[2] = biological target: T1, Mast/stem cell growth factor receptor Kit; assay: Inhibition of wild-type His-tagged c-KIT (unknown origin) expressed in baculovirus infected sf9 cells pre-incubated for 60 mins followed by ATP addition and measured after 1 hr by Z-LYTE assay
[3] = biological target: T1, Mast/stem cell growth factor receptor Kit; assay: Inhibition of wild type c-KIT phosphorylation at Y703 residue in human COLO320DM cells after 2 hrs by Western blot analysis; assay type: cell-based
[4] = biological target: T1, Mast/stem cell growth factor receptor Kit; assay: Inhibition of TEL fused wild type c-KIT (unknown origin) transfected in mouse BaF3 cells assessed as reduction in phosphorylation at Y823 residue after 2 hrs by Western blot analysis; assay type: cell-based
[5] = biological target: Platelet-derived growth factor receptor beta (Homo sapiens, UniProt P09619); assay: Binding affinity to wild-type human partial length PDGFRB (V582 to Y1009 residues) expressed in bacterial expression system assessed as enzyme remaining activity at 1 uM by Kinomescan assay relative to control
Procedure, shortened: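 KINOMEscan competition binding panel of 468 kinases and mutants, compound at 1 μM; binding reported as percent of control.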

[6] = system: Mast/stem cell growth factor receptor Kit (Homo sapiens), P10721 [V559D]; assay: Binding affinity to human partial length c-KIT V559D mutant (Y545 to D952 residues) expressed in bacterial expression system assessed as enzyme remaining activity at 1 uM by Kinomescan method relative to control
Procedure, shortened: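 KINOMEscan binding profile (DiscoverX) run at 1 μM against a panel of 468 kinases and mutants. Read-out is percent of control (%Ctrl) remaining bound.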

GIST882 = assay: Antiproliferative activity against human GIST882 cells harboring c-KIT K642E mutant incubated for 72 hrs by CCK8 assay; assay type: functional; details: GIST882, 72 h
Procedure, shortened: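 Adherent GIST cells seeded at 1.5-5 × 10^4 cells/mL and left overnight at 37 °C, 5% CO2. Medium then replaced with medium holding serial compound dilutions; 72 h incubation. Viability by CCK-8, absorbance at 450 nm, normalized to DMSO control; GI50 from dose-response fit.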

[7] = system: Mast/stem cell growth factor receptor Kit (Homo sapiens), P10721 [UNDEFINED MUTATION]; assay: Inhibition of c-KIT 560 to 578 deletion/T670I double mutant in human GISTT1 cells assessed as reduction in c-KIT autophosphorylation at Y719 residue at 0.1 uM to 3 uM after 1 hr by Western blot analysis; assay type: cell-based
Procedure, shortened: (§1)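 Serial compound dilutions applied for 1 h to GIST-T1, GIST-T1-T670I (CRISPR/Cas9 T670I knock-in, clone confirmed by Sanger sequencing) or GIST-5R cells in DMEM with 10% FBS. Cells then lysed and phospho-proteins detected by standard Western blotting.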

[8] = system: Mast/stem cell growth factor receptor Kit (Homo sapiens), P10721 [UNDEFINED MUTATION]; assay: Inhibition of c-KIT 560 to 578 deletion mutant in human GISTT1 cells assessed as reduction in c-KIT autophosphorylation at Y823 residue at 0.1 uM to 3 uM after 1 hr by Western blot analysis; assay type: cell-based; procedure, shortened: as §1
[9] = system: Mast/stem cell growth factor receptor Kit (Homo sapiens), P10721 [UNDEFINED MUTATION]; assay: Inhibition of c-KIT 560 to 578 deletion mutant in human GISTT1 cells assessed as reduction in c-KIT autophosphorylation at Y703 residue at 0.1 uM to 3 uM after 1 hr by Western blot analysis; assay type: cell-based; procedure, shortened: as §1
[10] = system: Mast/stem cell growth factor receptor Kit (Homo sapiens), P10721 [UNDEFINED MUTATION]; assay: Inhibition of c-KIT 560 to 578 deletion mutant in human GISTT1 cells assessed as reduction in c-KIT autophosphorylation at Y719 residue at 0.1 uM to 3 uM after 1 hr by Western blot analysis; assay type: cell-based; procedure, shortened: as §1
[11] = system: Mast/stem cell growth factor receptor Kit (Homo sapiens), P10721 [UNDEFINED MUTATION]; assay: Inhibition of c-KIT 560 to 578 deletion/T670I double mutant in human GISTT1 cells assessed as reduction in c-KIT autophosphorylation at Y703 residue at 0.1 uM to 3 uM after 1 hr by Western blot analysis; assay type: cell-based; procedure, shortened: as §1
[12] = system: Mast/stem cell growth factor receptor Kit (Homo sapiens), P10721 [UNDEFINED MUTATION]; assay: Inhibition of c-KIT 560 to 578 deletion/T670I double mutant in human GIST5R cells assessed as reduction in c-KIT autophosphorylation at Y823 residue at 0.1 uM to 3 uM after 1 hr by Western blot analysis; assay type: cell-based; procedure, shortened: as §1
[13] = Tmax in mouse at 10 mg/kg, po measured after 5 to 720 mins by LC-tandem mass spectrometry analysis; assay type: ADME, organism-based; details: in vivo
[14] = Oral bioavailability in mouse at 10 mg/kg measured after 5 to 720 mins by LC-tandem mass spectrometry analysis; assay type: ADME, organism-based; details: in vivo
[15] = Cmax in Sprague-Dawley rat at 1 mg/kg, iv measured after 2 to 720 mins by LC-tandem mass spectrometry analysis; assay type: ADME, organism-based; set-up: dose 1 mg/kg, route intravenous; details: in vivo
Procedure, shortened: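 Male Sprague-Dawley rats (190-210 g), fasted 12 h, randomized into two groups: 1 mg/kg i.v. or 10 mg/kg p.o., both formulated in 10% DMSO/90% of 5% glucose water. Blood sampled at 2-720 min (i.v.) or 5-720 min (p.o.). Plasma protein-precipitated with methanol, caffeine internal standard, LC-MS/MS. Noncompartmental analysis; triplicate, ±SD.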

Mus musculus = assay: Inhibition of c-KIT phosphorylation at Y719 residue in tumor of human GIST5R cells xenografted in nude mouse at 100 mg/kg, po administered as single dose and measured after 2 hrs; assay type: functional, organism-based
Procedure, shortened: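 Female nu/nu mice bearing subcutaneous GIST-5R xenografts (cells in Matrigel, right flank) given one oral gavage dose of 100 mg/kg in HKI suspension (0.5% methocellulose/0.4% Tween80 in ddH2O). Tumors collected over a 2 h time course; p-c-KIT, p-ERK and p-AKT assessed by Western blot; plasma drug levels monitored in parallel.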

[16] = Antitumor activity against human GIST5R cells xenografted in nude mouse assessed as tumor growth inhibition at 100 mg/kg, po administered […] via gavage for 28 days relative to control; assay type: functional; details: 672 h, read-out: TGI
Procedure, shortened: (§2)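 Female nu/nu mice (5 weeks old) given subcutaneous right-flank GIST-5R cells in Matrigel. Dosing began at tumors of 200-400 mm3; randomized, 4 mice per group. Daily oral dosing (QD) at 25, 50 or 100 mg/kg in 0.5% methylcellulose/0.4% Tween80, or vehicle alone, for 28 days. Body weight and tumor volume, (W²×L)/2, measured daily; mean±SEM.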

[17] = Antitumor activity against human GIST5R cells xenografted in nude mouse assessed as tumor weight at 25 mg/kg, po administered […] via gavage for 28 days (reference value: 0.59g); assay type: functional; procedure, shortened: as §2
[18] = Antitumor activity against human GIST5R cells xenografted in nude mouse assessed as tumor weight at 100 mg/kg, po administered […] via gavage for 28 days (reference value: 0.59g); assay type: functional; procedure, shortened: as §2

T1 sequence (P10721 whole entry, the tested form may be a part): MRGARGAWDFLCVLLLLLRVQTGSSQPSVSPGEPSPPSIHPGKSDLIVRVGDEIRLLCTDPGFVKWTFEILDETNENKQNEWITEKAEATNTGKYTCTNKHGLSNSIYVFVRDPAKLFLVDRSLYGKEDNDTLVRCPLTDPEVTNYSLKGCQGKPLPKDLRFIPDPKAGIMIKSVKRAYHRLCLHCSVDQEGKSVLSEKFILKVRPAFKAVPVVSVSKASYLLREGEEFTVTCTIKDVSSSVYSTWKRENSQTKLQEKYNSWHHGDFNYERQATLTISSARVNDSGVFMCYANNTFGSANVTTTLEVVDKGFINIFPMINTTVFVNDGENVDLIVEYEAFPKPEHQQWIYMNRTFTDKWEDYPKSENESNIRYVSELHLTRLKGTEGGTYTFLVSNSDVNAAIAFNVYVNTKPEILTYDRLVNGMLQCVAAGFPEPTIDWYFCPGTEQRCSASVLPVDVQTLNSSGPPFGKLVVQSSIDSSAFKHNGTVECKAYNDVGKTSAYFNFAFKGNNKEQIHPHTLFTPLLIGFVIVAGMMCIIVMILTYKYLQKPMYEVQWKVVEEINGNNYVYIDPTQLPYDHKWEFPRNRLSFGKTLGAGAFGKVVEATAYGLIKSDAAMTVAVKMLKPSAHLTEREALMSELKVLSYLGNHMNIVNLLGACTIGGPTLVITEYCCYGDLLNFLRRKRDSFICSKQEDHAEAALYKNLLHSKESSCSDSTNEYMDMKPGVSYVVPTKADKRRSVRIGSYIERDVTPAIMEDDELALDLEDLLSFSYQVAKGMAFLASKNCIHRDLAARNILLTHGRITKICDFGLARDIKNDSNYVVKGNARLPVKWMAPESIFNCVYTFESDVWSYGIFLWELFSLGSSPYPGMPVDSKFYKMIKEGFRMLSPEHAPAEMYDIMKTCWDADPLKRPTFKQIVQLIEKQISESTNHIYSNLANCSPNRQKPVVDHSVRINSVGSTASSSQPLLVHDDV
Mast/stem cell growth factor receptor Kit (Homo sapiens), P10721 [UNDEFINED MUTATION], sequence (P10721 whole entry, looked up, stated change not applied): as the sequence (P10721 whole entry, the tested form may be a part) above
Mast/stem cell growth factor receptor Kit (Homo sapiens), P10721 [V559D], sequence (P10721 whole entry V559D, the tested form may be a part): as the sequence (P10721 whole entry, the tested form may be a part) above, with V559D counted along it
Platelet-derived growth factor receptor beta, sequence (P09619 whole entry, the tested form may be a part): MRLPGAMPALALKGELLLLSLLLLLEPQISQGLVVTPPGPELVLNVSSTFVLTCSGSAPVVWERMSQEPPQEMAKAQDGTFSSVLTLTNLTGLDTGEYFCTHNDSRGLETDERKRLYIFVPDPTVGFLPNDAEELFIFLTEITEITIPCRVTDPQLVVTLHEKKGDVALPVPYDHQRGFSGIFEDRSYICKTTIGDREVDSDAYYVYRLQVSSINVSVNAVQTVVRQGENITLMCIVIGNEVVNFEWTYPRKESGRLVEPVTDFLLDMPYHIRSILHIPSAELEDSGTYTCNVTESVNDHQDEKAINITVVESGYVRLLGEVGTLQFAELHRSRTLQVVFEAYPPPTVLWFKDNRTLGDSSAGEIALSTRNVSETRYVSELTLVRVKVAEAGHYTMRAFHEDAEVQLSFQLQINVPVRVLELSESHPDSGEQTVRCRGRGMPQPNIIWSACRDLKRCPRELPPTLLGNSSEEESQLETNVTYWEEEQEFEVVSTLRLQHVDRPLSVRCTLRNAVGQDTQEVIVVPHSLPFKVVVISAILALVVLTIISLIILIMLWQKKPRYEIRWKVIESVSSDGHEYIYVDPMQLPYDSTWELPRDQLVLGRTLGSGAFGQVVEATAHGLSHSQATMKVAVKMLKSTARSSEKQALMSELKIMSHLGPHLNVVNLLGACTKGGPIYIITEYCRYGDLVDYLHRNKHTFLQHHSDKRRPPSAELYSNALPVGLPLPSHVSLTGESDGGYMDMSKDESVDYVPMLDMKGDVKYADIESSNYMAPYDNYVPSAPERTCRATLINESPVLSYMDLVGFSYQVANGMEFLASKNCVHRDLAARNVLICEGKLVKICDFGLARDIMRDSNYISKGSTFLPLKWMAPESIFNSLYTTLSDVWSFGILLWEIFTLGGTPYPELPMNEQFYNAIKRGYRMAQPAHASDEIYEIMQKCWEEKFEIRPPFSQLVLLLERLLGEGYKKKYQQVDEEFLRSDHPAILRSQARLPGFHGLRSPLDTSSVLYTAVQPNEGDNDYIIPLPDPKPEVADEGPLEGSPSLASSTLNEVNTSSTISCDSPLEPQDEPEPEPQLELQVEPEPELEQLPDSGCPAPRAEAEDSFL

## O=C(CC(=O)Nc1ccc2c(/C=C/c3ccccn3)n[nH]c2c1)Nc1cccc(F)c1
[1]
  GI50: 1150 nM
[2]
  pIC50: 6.27
[3]
  pEC50: 5.74
[4]
  pEC50: < 6.00
[5]
  Activity: 0%
[6]
  Activity: < 1%
GIST882
  GI50: 296 nM
[7]
  inhibition: Active
[8]
  inhibition: Active
[9]
  inhibition: Active
[10]
  inhibition: Active
[11]
  inhibition: Active
[12]
  inhibition: Active
[13]
  Tmax: 30 min
[14]
  bioavailability: 16.4%
[15]
  Cmax: 378 ng/mL
Mus musculus
  inhibition: inactive
[16]
  inhibition in vivo at 100 mg/kg: 83%
[17]
  Activity: 0.33 g
[18]
  Activity: 0.1 g
